PMC9907348 (Molecular Pharmaceutics, 2023)

Test: Intravital two-photon microscopy of renal disposition
Assay type: in vivo, Munich Wistar Frömter rats
Details: rat; for course of subapical brush border fluorescence / vascular fluorescence after infusion: single iv bolus ∼300 μg/kg; for course of subapical brush border fluorescence: infusion movie ∼2 min 10 s to 300 s
Outline: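 Munich Wistar Frömter rats (9–12 weeks), fed ad libitum, with temperature monitored. Outer-cortex glomeruli with visible S1 proximal tubule openings were marked before a bolus of TAMRA- or TAMRA/QSY7-labelled peptide via an indwelling jugular line. 40 kDa FITC-dextran outlined the brush border. Two-photon excitation was at 800 nm (2.0% transmissivity), imaging for ~60 min. Fluorescence was measured over capillary-loop and subapical brush border regions.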

[1] = iv, intravital two-photon microscopy
[2] = intravital two-photon microscopy
[3] = iv, postinjection, 40 kDa FITC-dextran given just before

Row | Substance | glomerular filtration [1] | proximal tubule (PTEC) binding and endocytosis [1] | course of subapical brush border fluorescence | vascular fluorescence after infusion [2] | time at which fluorescence was detected within apical vesicular arrangements [3] | time at which fluorescence within apical vesicular arrangements became marked [3]
1 | 5-TAMRA exenatide [TAMRA-Ex] | rapid glomerular filtration | rapid and extensive proximal tubule binding and endocytosis | rapid appearance | immediate and pronounced detection of fluorescence |  | 
2 | 5-TAMRA-QSY7 exenatide [FRET-Ex] |  |  | protracted linear increase | virtually undetectable | ≤ 80 s | ≤ 200 s
